From ChEMBL document CHEMBL2086366, “Chemical optimization of new ligands of the low-density lipoprotein receptor as potential vectors for central nervous system targeting” (J Med Chem, 2012)
Where a SMILES comes first, the peptide text is derived from it. Bridges are numbered along the chain shown (N, C = ends).

What was measured:
[1] = Half life in Swiss mouse plasma; type: ADME, cell-free
Outline: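 Peptide in 0.9% NaCl was spiked into freshly collected Swiss mouse blood at 2 μM nominal (n = 3) and kept at 37 °C for 0, 0.5, 1, 2, 5 and 8 h. Plasma was separated, acidified with formic acid, and protein precipitated with acetonitrile. Analysis was by LC-MS/MS (positive ESI), LLOQ 25-50 nM.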

Mus musculus = experiment: Biodistribution in iv dosed dorsal spinal cord of C57-B16 mouse after 10 mins by real time biphoton microscopic analysis; type: ADME, organism-based; conditions: in vivo
Outline: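 C57-Bl6 mice (>7 weeks) anesthetized with ketamine-xylazine (100 mg/kg, 10 mg/kg), T13 laminectomy; 200 μL Rhodamine Red-X-labelled peptide (167 μM in DMSO + PBS) given iv, sometimes with 70 kDa fluorescein dextran. Two-photon imaging (840 nm excitation) of superficial dorsal spinal cord (first 100 μm) from 10 min after injection; scrambled peptide and free dye as controls.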

[2] = molecular target: Low-density lipoprotein receptor (Homo sapiens) (UniProt P01130); experiment: Displacement of S-tagged Ac-DSGL[CMPRLRGC]cDPR-NH2 from human DsRed2-fused LDLR expressed in CHO cells at 10 uM after 1 hr by FRET assay; type: cell-based
Chain of Low-density lipoprotein receptor (Homo sapiens) (P01130 whole entry, the tested form may be a part): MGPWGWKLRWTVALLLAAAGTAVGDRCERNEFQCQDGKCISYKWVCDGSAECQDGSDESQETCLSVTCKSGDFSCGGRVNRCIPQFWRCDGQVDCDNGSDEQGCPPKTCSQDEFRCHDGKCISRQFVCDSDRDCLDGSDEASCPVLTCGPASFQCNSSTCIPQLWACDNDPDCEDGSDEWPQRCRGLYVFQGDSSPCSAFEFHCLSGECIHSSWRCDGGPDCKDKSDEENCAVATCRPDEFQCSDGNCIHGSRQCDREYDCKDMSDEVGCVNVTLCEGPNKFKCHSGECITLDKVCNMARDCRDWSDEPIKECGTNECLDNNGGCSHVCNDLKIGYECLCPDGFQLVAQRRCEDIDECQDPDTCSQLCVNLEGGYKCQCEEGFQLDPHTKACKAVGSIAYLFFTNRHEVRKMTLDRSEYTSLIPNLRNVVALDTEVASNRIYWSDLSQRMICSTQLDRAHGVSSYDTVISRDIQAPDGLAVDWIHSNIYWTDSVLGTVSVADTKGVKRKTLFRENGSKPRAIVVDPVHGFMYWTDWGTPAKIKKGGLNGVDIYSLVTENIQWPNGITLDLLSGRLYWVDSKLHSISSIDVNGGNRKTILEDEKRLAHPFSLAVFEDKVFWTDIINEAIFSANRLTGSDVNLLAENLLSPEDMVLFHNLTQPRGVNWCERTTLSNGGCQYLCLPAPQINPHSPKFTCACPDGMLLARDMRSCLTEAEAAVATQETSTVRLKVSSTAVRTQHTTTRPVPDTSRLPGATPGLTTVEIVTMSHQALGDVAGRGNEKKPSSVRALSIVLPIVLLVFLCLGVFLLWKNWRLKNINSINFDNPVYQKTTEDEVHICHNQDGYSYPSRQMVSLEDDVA
Outline: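 CHO cells stably expressing hLDLR-DsRed2 (Ham-F12, 5% FBS, Geneticin) at 800 000 cells/well were incubated in triplicate with S-tagged reference peptide (10 μM) plus test peptide (10 μM) in Ham-F12/1% BSA, 1 h, 37 °C. Scrambled and untagged peptide controls were included; values are means of at least three points.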

Compound: CSCC[C@@H]1NC(=O)[C@H](NC(C)=O)CSSC[C@@H](C(N)=O)NC(=O)CNC(=O)[C@H](CCCNC(=N)N)NC(=O)[C@H](CC(C)C)NC(=O)[C@H](CCCNC(=N)N)NC(=O)[C@@H]2CCCN2C1=O
- half-life [1]: 182 min
- Drug uptake (Mus musculus): Active

Compound: CSCC[C@@H]1NC(=O)[C@@H](NC(=O)[C@H](CC(C)C)NC(=O)CNC(=O)[C@H](CO)NC(=O)[C@H](CC(=O)O)NC(C)=O)CSSC[C@@H](C(=O)N[C@@H](CC(=O)O)C(=O)N2CCC[C@H]2C(=O)N[C@@H](CCCNC(=N)N)C(N)=O)NC(=O)CNC(=O)[C@H](CCCNC(=N)N)NC(=O)[C@H](CC(C)C)NC(=O)[C@H](C)NC(=O)[C@@H]2CCCN2C1=O (Ac-DSGLCMPALRGCDPR-NH2; disulfide 5-12)
- inhibition [2]: 0%

Compound: CSCC[C@@H]1NC(=O)[C@@H](NC(C)=O)C(C)(C)SSC[C@@H](C(N)=O)NC(=O)CN(C)C(=O)[C@H](CCCNC(=N)N)NC(=O)[C@H](CC(C)C)NC(=O)[C@H](CCCNC(=N)N)NC(=O)[C@@H]2CSCN2C1=O
- half-life [1]: 174 min

Compound: CSCC[C@@H]1NC(=O)[C@H](NC(C)=O)CSSC[C@@H](C(N)=O)NC(=O)CN(C)C(=O)[C@H](CCCNC(=N)N)NC(=O)[C@H](CC(C)C)NC(=O)[C@H](CCCNC(=N)N)NC(=O)[C@@H]2CSCN2C1=O
- half-life [1]: 136 min

Compound: CSCC[C@@H]1NC(=O)[C@@H](NC(=O)[C@H](CC(C)C)NC(=O)CNC(=O)[C@H](CO)NC(=O)[C@H](CC(=O)O)NC(C)=O)CSSC[C@@H](C(=O)N[C@@H](CC(=O)O)C(=O)N2CCC[C@H]2C(=O)N[C@@H](CCCNC(=N)N)C(N)=O)NC(=O)[C@H](C)NC(=O)[C@H](CCCNC(=N)N)NC(=O)[C@H](CC(C)C)NC(=O)[C@H](CCCNC(=N)N)NC(=O)[C@@H]2CCCN2C1=O (Ac-DSGLCMPRLRACDPR-NH2; disulfide 5-12)
- inhibition [2]: 20%

Compound: CSCC[C@@H]1NC(=O)[C@@H](NC(=O)[C@H](CC(C)C)NC(=O)CNC(=O)[C@H](CO)NC(=O)[C@H](CC(=O)O)NC(C)=O)CSSC[C@@H](C(=O)N[C@@H](C)C(=O)N2CCC[C@H]2C(=O)N[C@@H](CCCNC(=N)N)C(N)=O)NC(=O)CNC(=O)[C@H](CCCNC(=N)N)NC(=O)[C@H](CC(C)C)NC(=O)[C@H](CCCNC(=N)N)NC(=O)[C@@H]2CCCN2C1=O (Ac-DSGLCMPRLRGCAPR-NH2; disulfide 5-12)
- inhibition [2]: 70%

Compound: Ac-DSGLCMPRLRGADPR-NH2
- inhibition [2]: 0%

Compound: CSCC[C@@H]1NC(=O)[C@@H](NC(=O)[C@H](CC(C)C)NC(=O)CNC(=O)[C@H](CO)NC(=O)[C@H](CC(=O)O)NC(C)=O)CSSC[C@@H](C(=O)N[C@@H](CC(=O)O)C(=O)N[C@@H](C)C(=O)N[C@@H](CCCNC(=N)N)C(N)=O)NC(=O)CNC(=O)[C@H](CCCNC(=N)N)NC(=O)[C@H](CC(C)C)NC(=O)[C@H](CCCNC(=N)N)NC(=O)[C@@H]2CCCN2C1=O (Ac-DSGLCMPRLRGCDAR-NH2; disulfide 5-12)
- inhibition [2]: 52%

Compound: CSCC[C@@H]1NC(=O)[C@@H](NC(=O)[C@H](CC(C)C)NC(=O)CNC(=O)[C@H](CO)NC(=O)[C@H](CC(=O)O)NC(C)=O)CSSC[C@@H](C(=O)N[C@@H](CC(=O)O)C(=O)N2CCC[C@H]2C(=O)N[C@@H](CCCNC(=N)N)C(N)=O)NC(=O)CNC(=O)[C@H](C)NC(=O)[C@H](CC(C)C)NC(=O)[C@H](CCCNC(=N)N)NC(=O)[C@@H]2CCCN2C1=O (Ac-DSGLCMPRLAGCDPR-NH2; disulfide 5-12)
- inhibition [2]: 2%

Compound: CSCC[C@@H]1NC(=O)[C@@H](NC(=O)[C@H](CC(C)C)NC(=O)CNC(=O)[C@H](CO)NC(=O)[C@H](CC(=O)O)NC(C)=O)CSSC[C@@H](C(=O)N[C@@H](CC(=O)O)C(=O)N2CCC[C@H]2C(=O)N[C@@H](CCCNC(=N)N)C(N)=O)NC(=O)CNC(=O)[C@H](CCCNC(=N)N)NC(=O)[C@H](CC(C)C)NC(=O)[C@H](CCCNC(=N)N)NC(=O)[C@@H]2CCCN2C1=O
- inhibition [2]: 55%

Compound: CSCC[C@H](NC(=O)[C@H](CS)NC(=O)[C@H](CC(C)C)NC(=O)CNC(=O)[C@H](CO)NC(=O)[C@H](CC(=O)O)NC(C)=O)C(=O)N1CCC[C@H]1C(=O)N[C@@H](CCCNC(=N)N)C(=O)N[C@@H](CC(C)C)C(=O)N[C@@H](CCCNC(=N)N)C(=O)NCC(=O)N[C@@H](CS)C(=O)N[C@@H](CC(=O)O)C(=O)N1CCC[C@H]1C(=O)N[C@@H](CCCNC(=N)N)C(N)=O
- inhibition [2]: 50%

Compound: CSCC[C@@H]1NC(=O)[C@@H](NC(=O)[C@H](C)NC(=O)CNC(=O)[C@H](CO)NC(=O)[C@H](CC(=O)O)NC(C)=O)CSSC[C@@H](C(=O)N[C@@H](CC(=O)O)C(=O)N2CCC[C@H]2C(=O)N[C@@H](CCCNC(=N)N)C(N)=O)NC(=O)CNC(=O)[C@H](CCCNC(=N)N)NC(=O)[C@H](CC(C)C)NC(=O)[C@H](CCCNC(=N)N)NC(=O)[C@@H]2CCCN2C1=O (Ac-DSGACMPRLRGCDPR-NH2; disulfide 5-12)
- inhibition [2]: 64%

Compound: CSCC[C@@H]1NC(=O)[C@@H](NC(C)=O)C(C)(C)SSC[C@@H](C(N)=O)NC(=O)CNC(=O)[C@H](CCCNC(=N)N)NC(=O)[C@H](CC(C)C)NC(=O)[C@H](CCCNC(=N)N)NC(=O)[C@@H]2CCCCN2C1=O
- half-life [1]: 179 min

Compound: CSCC[C@@H]1NC(=O)[C@@H](NC(=O)[C@H](CC(C)C)NC(=O)CNC(=O)[C@H](CO)NC(=O)[C@H](CC(=O)O)NC(C)=O)CSSC[C@@H](C(=O)N[C@@H](CC(=O)O)C(=O)N2CCC[C@H]2C(=O)N[C@@H](C)C(N)=O)NC(=O)CNC(=O)[C@H](CCCNC(=N)N)NC(=O)[C@H](CC(C)C)NC(=O)[C@H](CCCNC(=N)N)NC(=O)[C@@H]2CCCN2C1=O (Ac-DSGLCMPRLRGCDPA-NH2; disulfide 5-12)
- inhibition [2]: 55%

Compound: Ac-DSGLSMPRLRGSDPR-NH2
- inhibition [2]: 0%

Compound: CSCC[C@@H]1NC(=O)[C@@H](NC(=O)[C@H](CC(C)C)NC(=O)CNC(=O)[C@H](CO)NC(=O)[C@H](CC(=O)O)NC(C)=O)CSSC[C@@H](C(=O)N[C@@H](CC(=O)O)C(=O)N2CCC[C@H]2C(=O)N[C@@H](CCCNC(=N)N)C(N)=O)NC(=O)CNC(=O)[C@H](CCCNC(=N)N)NC(=O)[C@H](C)NC(=O)[C@H](CCCNC(=N)N)NC(=O)[C@@H]2CCCN2C1=O (Ac-DSGLCMPRARGCDPR-NH2; disulfide 5-12)
- inhibition [2]: 35%

Compound: CSCC[C@@H]1NC(=O)[C@H](NC(C)=O)CSSC[C@@H](C(N)=O)NC(=O)CNC(=O)[C@H](CCCNC(=N)N)NC(=O)[C@H](CC(C)C)NC(=O)[C@H](CCCNC(=N)N)NC(=O)[C@@H]2CSCN2C1=O
- half-life [1]: 108 min

Compound: CSCC[C@@H]1NC(=O)[C@@H](NC(C)=O)CSSC[C@@H](C(N)=O)NC(=O)CNC(=O)[C@H](CCCNC(=N)N)NC(=O)[C@@H]2CCCN2C1=O (Ac-CMPRGC-NH2; disulfide 1-6)
- inhibition [2]: 39%

Compound: CSCC[C@@H]1NC(=O)[C@H](NC(C)=O)C(C)(C)SSC[C@@H](C(N)=O)NC(=O)CNC(=O)[C@H](CCCNC(=N)N)NC(=O)[C@H](CC(C)C)NC(=O)[C@H](CCCNC(=N)N)NC(=O)[C@@H]2CCCCN2C1=O
- half-life [1]: 102 min

Compound: CSCC[C@@H]1NC(=O)[C@@H](NC(=O)[C@H](CC(C)C)NC(=O)CNC(=O)[C@H](CO)NC(=O)[C@H](CC(=O)O)NC(C)=O)CSSC[C@@H](C(=O)N[C@@H](CC(=O)O)C(=O)N2CCC[C@H]2C(=O)N[C@@H](CCCNC(=N)N)C(N)=O)NC(=O)CNC(=O)[C@H](CCCNC(=N)N)NC(=O)[C@H](CC(C)C)NC(=O)[C@H](CCCNC(=N)N)NC(=O)[C@H](C)NC1=O (Ac-DSGLCMARLRGCDPR-NH2; disulfide 5-12)
- inhibition [2]: 3%

Compound: CSCC[C@@H]1NC(=O)[C@@H](NC(=O)[C@H](CC(C)C)NC(=O)[C@H](C)NC(=O)[C@H](CO)NC(=O)[C@H](CC(=O)O)NC(C)=O)CSSC[C@@H](C(=O)N[C@@H](CC(=O)O)C(=O)N2CCC[C@H]2C(=O)N[C@@H](CCCNC(=N)N)C(N)=O)NC(=O)CNC(=O)[C@H](CCCNC(=N)N)NC(=O)[C@H](CC(C)C)NC(=O)[C@H](CCCNC(=N)N)NC(=O)[C@@H]2CCCN2C1=O (Ac-DSALCMPRLRGCDPR-NH2; disulfide 5-12)
- inhibition [2]: 58%

Compound: Ac-DSGLAMPRLRGCDPR-NH2
- inhibition [2]: 0%

Compound: CSCC[C@@H]1NC(=O)[C@@H](NC(C)=O)CSSC[C@@H](C(N)=O)NC(=O)CNC(=O)[C@H](CCCNC(=N)N)NC(=O)[C@H](CC(C)C)NC(=O)[C@H](CCCNC(=N)N)NC(=O)[C@@H]2CCCN2C1=O
- half-life [1]: 88.2 min
